Measurements from ChEMBL document CHEMBL1153560, “In vitro activities of doripenem and six comparator drugs against 423 aerobic and anaerobic bacterial isolates from infected diabetic foot wounds” (2008).
In brackets after ≈: the same amount, converted by molar mass.

Key:
Type in all cases: functional
Proteus vulgaris [1] = assay: Antibacterial activity against Proteus vulgaris isolated from patient with diabetic foot infection assessed as percent resistant isolates after 18 to 24 hrs by broth microdilution method
Summary of the method: (§1)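 Aerobes subcultured on Trypticase soy blood agar, then broth microdilution in cation-adjusted Mueller-Hinton broth. Trays prepared in-house with twofold dilutions and stored at −70°C. Overnight colonies suspended to about 5 × 10^5 CFU/ml final. Read after 18 to 24 h at 37°C. QC strains included S. aureus ATCC 29213 and E. coli ATCC 25922.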

Corynebacterium striatum = assay: Antibacterial activity against Corynebacterium striatum isolated from patient with diabetic foot infection assessed as percent resistant isolates after 48 hrs by broth microdilution method
Summary of the method: (§2)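 Isolates subcultured on Trypticase soy blood agar. Broth microdilution in cation-adjusted Mueller-Hinton broth with lysed horse blood, using in-house twofold dilution trays stored at −70°C. Inoculum from overnight colonies at about 5 × 10^5 CFU/ml final. Read after 18 to 24 h at 37°C, up to 48 h for some Corynebacterium strains.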

Corynebacterium accolens = assay: Antibacterial activity against Corynebacterium accolens isolated from patient with diabetic foot infection assessed as percent resistant isolates after 48 hrs by broth microdilution method; summary of the method: as §2
[2] = test system: Staphylococcus epidermidis; assay: Antibacterial activity against Staphylococcus epidermidis isolated from patient with diabetic foot infection after 18 to 24 hrs by broth microdilution method
Summary of the method: (§3)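 Isolates were subcultured on Trypticase soy blood agar and tested by broth microdilution in cation-adjusted Mueller-Hinton broth. In-house trays of twofold drug dilutions were stored at −70°C. Overnight colonies gave a final inoculum of about 5 × 10^5 CFU/ml. Plates were read after 18 to 24 h at 37°C.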

[3] = test system: Staphylococcus lugdunensis; assay: Antibacterial activity against Staphylococcus lugdunensis isolated from patient with diabetic foot infection after 18 to 24 hrs by broth microdilution method
Summary of the method: (§4)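 Subcultured on Trypticase soy blood agar, then broth microdilution in cation-adjusted Mueller-Hinton broth. Trays were made in-house with serial twofold drug dilutions and stored at −70°C. Inoculum was colonies from overnight growth, final approximately 5 × 10^5 CFU/ml. MIC was read after 18 to 24 h at 37°C. QC strains: S. aureus ATCC 29213 and E. coli ATCC 25922.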

Streptococcus agalactiae = assay: Antibacterial activity against Streptococcus agalactiae isolated from patient with diabetic foot infection after 18 to 24 hrs by broth microdilution method
Summary of the method: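 Streptococcal isolates were subcultured on Trypticase soy blood agar. Broth microdilution used cation-adjusted Mueller-Hinton broth with lysed horse blood, in in-house trays of serial twofold drug dilutions stored at −70°C. Overnight colonies were suspended to a final inoculum of approximately 5 × 10^5 CFU/ml. MIC was read after 18 to 24 h incubation at 37°C.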

[4] = test system: Streptococcus dysgalactiae subsp. equisimilis; assay: Antibacterial activity against Streptococcus dysgalactiae subsp. equisimilis isolated from patient with diabetic foot infection assessed as percent resistant isolates after 18 to 24 hrs by broth microdilution method
Summary of the method: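 Streptococci subcultured on Trypticase soy blood agar and tested by broth microdilution in cation-adjusted Mueller-Hinton broth with lysed horse blood. In-house twofold dilution trays stored at −70°C. About 5 × 10^5 CFU/ml final inoculum from overnight colonies. Read after 18 to 24 h at 37°C.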

[5] = test system: Corynebacterium urealyticum; assay: Antibacterial activity against Corynebacterium urealyticum isolated from patient with diabetic foot infection after 48 hrs by broth microdilution method
Summary of the method: (§5)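 Isolates were subcultured on Trypticase soy blood agar. Broth microdilution used cation-adjusted Mueller-Hinton broth with lysed horse blood, in-house trays of twofold drug dilutions stored at −70°C. Colonies from overnight growth gave a final inoculum of about 5 × 10^5 CFU/ml. Trays were read after 18 to 24 h at 37°C, up to 48 h for some strains.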

Corynebacterium xerosis = assay: Antibacterial activity against Corynebacterium xerosis isolated from patient with diabetic foot infection after 48 hrs by broth microdilution method; summary of the method: as §5
Staphylococcus aureus [6] = assay: Antibacterial activity against methicillin-resistant Staphylococcus aureus isolated from patient with diabetic foot infection after 18 to 24 hrs by broth microdilution method
Summary of the method: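 Isolates grown on Trypticase soy blood agar, then tested by broth microdilution in unsupplemented cation-adjusted Mueller-Hinton broth. In-house trays held serial twofold drug dilutions and were stored at −70°C. Overnight colonies were suspended to a final inoculum near 5 × 10^5 CFU/ml, and trays read after 18–24 h at 37°C. QC strains: S. aureus ATCC 29213, E. coli ATCC 25922.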

Staphylococcus aureus [7] = assay: Antibacterial activity against methicillin-sensitive Staphylococcus aureus isolated from patient with diabetic foot infection after 18 to 24 hrs by broth microdilution method; summary of the method: as §4
Corynebacterium = assay: Antibacterial activity against multi drug-resistant Corynebacterium assessed as percent of susceptible isolates at =< 4 ug/ml by NCCLS M7-A6 method
Enterobacter cloacae [8] = assay: Antibacterial activity against Enterobacter cloacae isolated from patient with diabetic foot infection assessed as percent resistant isolates after 18 to 24 hrs by broth microdilution method; summary of the method: as §1
Klebsiella oxytoca = assay: Antibacterial activity against Klebsiella oxytoca isolated from patient with diabetic foot infection assessed as percent resistant isolates after 18 to 24 hrs by broth microdilution method; summary of the method: as §1
Enterococcus faecalis = assay: Antibacterial activity against Enterococcus faecalis after 44 to 48 hrs by agar dilution method
Clostridioides difficile = assay: Antibacterial activity against Clostridium difficile ATCC 700057 after 44 to 48 hrs by agar dilution method
Summary of the method: (§6)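 CLSI M11-A7 agar dilution: serial twofold drug dilutions made on the test day and added to molten agar. Spots of 10^5 CFU were applied by replicator, with drug-free control plates inoculated before and after each set. Incubation was 44 to 48 h at 37°C in an anaerobic chamber. MIC was the lowest concentration giving no growth or a marked change in growth versus controls.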

Enterobacter cloacae [9] = assay: Antibacterial activity against Enterobacter cloacae isolated from patient with diabetic foot infection after 18 to 24 hrs by broth microdilution method; summary of the method: as §3
Klebsiella pneumoniae = assay: Antibacterial activity against Klebsiella pneumoniae isolated from patient with diabetic foot infection after 18 to 24 hrs by broth microdilution method; summary of the method: as §3
Proteus vulgaris [10] = assay: Antibacterial activity against Proteus vulgaris isolated from patient with diabetic foot infection after 18 to 24 hrs by broth microdilution method; summary of the method: as §3
Staphylococcus aureus [11] = assay: Antibacterial activity against Staphylococcus aureus ATCC 29213 after 44 to 48 hrs by agar dilution method
Escherichia coli = assay: Antibacterial activity against Escherichia coli ATCC 25922 after 44 to 48 hrs by agar dilution method
Bacteroides fragilis = assay: Antibacterial activity against Bacteroides fragilis ATCC 25285 after 44 to 48 hrs by agar dilution method; summary of the method: as §6

Compound	Activity (Proteus vulgaris [1]) [%]	MIC50 [2] [µg/mL]	MIC90 [2] [µg/mL]	MIC50 [3] [µg/mL]	MIC90 [3] [µg/mL]	MIC50 (Streptococcus agalactiae) [µg/mL]	MIC90 (Streptococcus agalactiae) [µg/mL]	Activity [4] [%]	MIC50 [5] [µg/mL]	MIC90 [5] [µg/mL]	MIC50 (Corynebacterium xerosis) [µg/mL]	MIC90 (Corynebacterium xerosis) [µg/mL]	MIC50 (Staphylococcus aureus [6]) [µg/mL]	MIC90 (Staphylococcus aureus [6]) [µg/mL]	MIC50 (Staphylococcus aureus [7]) [µg/mL]	MIC90 (Staphylococcus aureus [7]) [µg/mL]	Activity (Enterobacter cloacae [8]) [%]	Activity (Klebsiella oxytoca) [%]	MIC50 (Enterobacter cloacae [9]) [µg/mL]	MIC90 (Enterobacter cloacae [9]) [µg/mL]	further results
CCC[C@@H]1C[C@@H](C(=O)N[C@@H]([C@H]2O[C@H](SC)[C@H](O)[C@@H](O)[C@H]2O)[C@H](C)Cl)N(C)C1 [CLINDAMYCIN]	0	0.25 (≈ 0.588 µM)	> 64	0.125 (≈ 0.294 µM)	> 64	0.125 (≈ 0.294 µM)	> 64	13	> 64	> 64	2 (≈ 4.71 µM)	> 64	0.125 (≈ 0.294 µM)	> 64	0.125 (≈ 0.294 µM)	0.25 (≈ 0.588 µM)					Activity (Corynebacterium striatum): 78%; Activity (Corynebacterium accolens): 78%
C[C@@H](O)[C@H]1C(=O)N2C(C(=O)O)=C(S[C@@H]3CN[C@H](CNS(N)(=O)=O)C3)[C@H](C)[C@H]12 [DORIPENEM]	0	0.25 (≈ 0.595 µM)	2 (≈ 4.76 µM)	0.125 (≈ 0.297 µM)	0.125 (≈ 0.297 µM)	≤ 0.015	0.03 (≈ 0.0713 µM)	0	1 (≈ 2.38 µM)	8 (≈ 19 µM)	0.125 (≈ 0.297 µM)	0.25 (≈ 0.595 µM)	0.5 (≈ 1.19 µM)	8 (≈ 19 µM)	0.03 (≈ 0.0713 µM)	0.03 (≈ 0.0713 µM)	0	0	0.06 (≈ 0.143 µM)	0.25 (≈ 0.595 µM)	Activity (Corynebacterium): 40%; MIC (Enterococcus faecalis): 2 µg/mL (≈ 4.76 µM); MIC (Clostridioides difficile): 2 µg/mL (≈ 4.76 µM); MIC50 (Klebsiella pneumoniae): 0.06 µg/mL (≈ 0.143 µM); MIC90 (Klebsiella pneumoniae): 0.125 µg/mL (≈ 0.297 µM); MIC50 (Proteus vulgaris [10]): 0.125 µg/mL (≈ 0.297 µM); MIC90 (Proteus vulgaris [10]): 0.25 µg/mL (≈ 0.595 µM); MIC (Staphylococcus aureus [11]): 0.03 µg/mL (≈ 0.0713 µM); MIC (Escherichia coli): ≤ 0.015 µg/mL; MIC (Bacteroides fragilis): 0.125 µg/mL (≈ 0.297 µM)
C[C@@H](O)[C@H]1C(=O)N2C(C(=O)O)=C(S[C@@H]3CN[C@H](C(=O)Nc4cccc(C(=O)O)c4)C3)[C@H](C)[C@H]12 [ERTAPENEM]	0	2 (≈ 4.21 µM)	8 (≈ 16.8 µM)	0.5 (≈ 1.05 µM)	1 (≈ 2.1 µM)	0.06 (≈ 0.126 µM)	0.06 (≈ 0.126 µM)	0	1 (≈ 2.1 µM)	32 (≈ 67.3 µM)	0.5 (≈ 1.05 µM)	1 (≈ 2.1 µM)	2 (≈ 4.21 µM)	> 32	0.125 (≈ 0.263 µM)	0.25 (≈ 0.526 µM)	0	0	0.06 (≈ 0.126 µM)	0.5 (≈ 1.05 µM)	MIC50 (Klebsiella pneumoniae): ≤ 0.015 µg/mL; MIC90 (Klebsiella pneumoniae): ≤ 0.015 µg/mL; MIC50 (Proteus vulgaris [10]): ≤ 0.015 µg/mL; MIC90 (Proteus vulgaris [10]): 0.25 µg/mL (≈ 0.526 µM)
C[C@@H](O)[C@H]1C(=O)N2C(C(=O)O)=C(SCCNC=N)C[C@H]12 [IMIPENEM ANHYDROUS]	0	0.125 (≈ 0.418 µM)	0.5 (≈ 1.67 µM)	0.03 (≈ 0.1 µM)	0.06 (≈ 0.2 µM)	≤ 0.015	≤ 0.015	0	0.25 (≈ 0.835 µM)	32 (≈ 107 µM)	0.03 (≈ 0.1 µM)	0.125 (≈ 0.418 µM)	0.25 (≈ 0.835 µM)	4 (≈ 13.4 µM)	≤ 0.015	0.03 (≈ 0.1 µM)	0	0	1 (≈ 3.34 µM)	2 (≈ 6.68 µM)	Activity (Corynebacterium striatum): 0%; Activity (Corynebacterium accolens): 0%; MIC50 (Klebsiella pneumoniae): 0.25 µg/mL (≈ 0.835 µM); MIC90 (Klebsiella pneumoniae): 1 µg/mL (≈ 3.34 µM); MIC50 (Proteus vulgaris [10]): 0.5 µg/mL (≈ 1.67 µM); MIC90 (Proteus vulgaris [10]): 4 µg/mL (≈ 13.4 µM)
C[C@@H](O)[C@H]1C(=O)N2C(C(=O)O)=C(S[C@@H]3CN[C@H](C(=O)N(C)C)C3)[C@H](C)[C@H]12 [MEROPENEM]	0	1 (≈ 2.61 µM)	4 (≈ 10.4 µM)	0.25 (≈ 0.652 µM)	0.5 (≈ 1.3 µM)	0.06 (≈ 0.156 µM)	0.06 (≈ 0.156 µM)	0	1 (≈ 2.61 µM)	16 (≈ 41.7 µM)	0.125 (≈ 0.326 µM)	0.25 (≈ 0.652 µM)	2 (≈ 5.22 µM)	16 (≈ 41.7 µM)	0.06 (≈ 0.156 µM)	0.125 (≈ 0.326 µM)	0	0	0.06 (≈ 0.156 µM)	0.5 (≈ 1.3 µM)	Activity (Corynebacterium striatum): 0%; Activity (Corynebacterium accolens): 0%; MIC50 (Klebsiella pneumoniae): 0.03 µg/mL (≈ 0.0782 µM); MIC90 (Klebsiella pneumoniae): 0.06 µg/mL (≈ 0.156 µM); MIC50 (Proteus vulgaris [10]): 0.06 µg/mL (≈ 0.156 µM); MIC90 (Proteus vulgaris [10]): 0.125 µg/mL (≈ 0.326 µM)
